# Assay results from ChEMBL document CHEMBL2034980, “N⁴-Phenyl-substituted 2-acetylpyridine thiosemicarbazones: cytotoxicity against human tumor cells, structure-activity relationship studies and investigation on the mechanism of action” (Bioorg Med Chem, 2012).
# Calls of active or inactive are those of the source. The calls are words filed in the database; no cut-off is given here.
# Key:
# T98G [1] = assay: Cytotoxicity against human T98G cells expressing mutant p53 after 48 hrs by MTT assay; assay type: functional, cell-based
# Method in brief: (§1)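 MTT assay. Cells were grown in DMEM with 10% FBS and penicillin/streptomycin at 37 °C under 5% CO2, seeded at 1–2×10^3 cells/well and treated 12 h later with 1×10^-12 to 1×10^-5 M ([…] from DMSO stock, final DMSO <0.5%) for 48 h. MTT was added at 0.5 mg mL⁻¹, formazan dissolved in DMSO and read at 570 nm. IC50 is the concentration giving 50% cytotoxicity. Quadruplicates, ≥3 independent experiments.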
# MCF7 [2] = assay: Cytotoxicity against human MCF7 cells after 48 hrs by MTT assay; assay type: functional, cell-based; settings: for IC50: MCF7, 48 h; method in brief: as §1
# [3] = (§2) Cytotoxicity against human U87 cells expressing wild-type p53 after 48 hrs by MTT assay; assay type: functional, cell-based, U-87MG ATCC; settings: U-87 MG; method in brief: as §1
# T98G [4] = assay: Induction of apoptosis in human T98G cells assessed as appearance of autophagolysosomes at 1 uM after 48 hrs by acridine orange/ethidium bromide staining-based microscopy; assay type: functional, cell-based
# Method in brief: (§3)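 After 48 h at 1 μM, cells were incubated for 15 min in serum-free medium containing 1 μg mL⁻¹ acridine orange and 1 μg mL⁻¹ ethidium bromide. The medium was removed and cells imaged by inverted fluorescence microscopy (530–650 nm). Green/orange nuclear patterns and acidic cytoplasmic vacuoles were scored.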
# T98G [5] = assay: Induction of apoptosis in human T98G cells assessed as chromatin condensation at 1 uM after 48 hrs by DAPI staining; assay type: functional, cell-based
# Method in brief: (§4)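 Cells were treated at 1 μM for 48 h, washed in PBS and fixed in 70% methanol for 30 min at room temperature. They were stained with 0.4 μg mL⁻¹ DAPI for 1 h in the dark, and nuclear condensation and fragmentation were scored by fluorescence microscopy (385–410 nm).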
# MCF7 [6] = assay: Induction of apoptosis in human MCF7 cells assessed as membrane blebbing at 1 uM after 48 hrs by DAPI staining; assay type: functional, cell-based
# MCF7 [7] = assay: Induction of apoptosis in human MCF7 cells assessed as cell shrinkage at 1 uM after 48 hrs by DAPI staining; assay type: functional, cell-based
# T98G [8] = assay: Induction of apoptosis in human T98G cells assessed as chromatin condensation at 1 uM after 48 hrs by acridine orange/ethidium bromide staining-based microscopy; assay type: functional, cell-based; method in brief: as §3
# U-87MG ATCC [9] = assay: Induction of apoptosis in human U87 cells assessed as irregularities in cellular shape at 1 uM after 48 hrs by DAPI staining; assay type: functional, cell-based
# T98G [10] = assay: Induction of apoptosis in human T98G cells assessed as membrane blebbing at 1 uM after 48 hrs […]; assay type: functional, cell-based
# [11] = Haemolytic activity in human RBC after 1 hr by photometry; assay type: ADME, cell-based; settings: Erythrocyte
# Method in brief: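 Human EDTA blood was spun at 700xg for 10 min and the erythrocytes washed three times in cold PBS pH 7.4, then resuspended in it. Cells were incubated with varying compound concentrations for 1 h at 37 °C with shaking. After centrifugation, released haemoglobin was read at 540 nm to give the IC50. Mean ± SD, n = 4.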
# T98G [12] = assay: Induction of apoptosis in human T98G cells assessed as DNA fragmentation at 1 uM after 48 hrs by DAPI staining; assay type: functional, cell-based; method in brief: as §4
# U-87MG ATCC [13] = assay: as §2; assay type: functional, cell-based; method in brief: as §1
# U-87MG ATCC [14] = assay: Induction of apoptosis in human U87 cells assessed as appearance of autophagolysosomes at 1 uM after 48 hrs by acridine orange/ethidium bromide staining-based microscopy; assay type: functional, cell-based; method in brief: as §3
# U-87MG ATCC [15] = assay: Induction of apoptosis in human U87 cells assessed as chromatin condensation at 1 uM after 48 hrs by DAPI staining; assay type: functional, cell-based; method in brief: as §4
# MCF7 [16] = assay: Induction of apoptosis in human MCF7 cells assessed as chromatin condensation at 1 uM after 48 hrs by DAPI staining; assay type: functional, cell-based; method in brief: as §4
# T98G [17] = assay: Induction of apoptosis in human T98G cells assessed as cell shrinkage at 1 uM after 48 hrs by DAPI staining; assay type: functional, cell-based
# U-87MG ATCC [18] = assay: Induction of apoptosis in human U87 cells assessed as cell shrinkage at 1 uM after 48 hrs by DAPI staining; assay type: functional, cell-based
# U-87MG ATCC [19] = assay: Induction of apoptosis in human U87 cells assessed as chromatin condensation at 1 uM after 48 hrs by acridine orange/ethidium bromide staining-based microscopy; assay type: functional, cell-based; method in brief: as §3
# MCF7 [20] = assay: Induction of apoptosis in human MCF7 cells assessed as appearance of autophagolysosomes at 1 uM after 48 hrs by acridine orange/ethidium bromide staining-based microscopy; assay type: functional, cell-based; method in brief: as §3
# MCF7 [21] = assay: Induction of apoptosis in human MCF7 cells assessed as chromatin condensation at 1 uM after 48 hrs by acridine orange/ethidium bromide staining-based microscopy; assay type: functional, cell-based; method in brief: as §3
# T98G [22] = assay: Induction of apoptosis in human T98G cells assessed as irregularities in cellular shape at 1 uM after 48 hrs by DAPI staining; assay type: functional, cell-based
# U-87MG ATCC [23] = assay: Induction of apoptosis in human U87 cells assessed as membrane blebbing at 1 uM after 48 hrs by DAPI staining; assay type: functional, cell-based
# MCF7 [24] = assay: Induction of apoptosis in human MCF7 cells assessed as DNA fragmentation at 1 uM after 48 hrs by DAPI staining; assay type: functional, cell-based; method in brief: as §4
# MCF7 [25] = assay: Induction of apoptosis in human MCF7 cells assessed as irregularities in cellular shape at 1 uM after 48 hrs by DAPI staining; assay type: functional, cell-based
# U-87MG ATCC [26] = assay: Induction of apoptosis in human U87 cells assessed as DNA fragmentation at 1 uM after 48 hrs by DAPI staining; assay type: functional, cell-based; method in brief: as §4
structure (smiles),measurement,setting,value
C/C(=N\NC(=S)Nc1cccc(Cl)c1)c1ccccn1,IC50,T98G [1]; read-out: pIC50 (converted),1 nM
same,IC50,MCF7 [2]; read-out: pIC50 (converted),24 nM
same,IC50,[3]; read-out: pIC50 (converted),31 nM
C/C(=N/NC(=S)Nc1cccc(I)c1)c1ccccn1,IC50,T98G [1]; read-out: pIC50 (converted),61 nM
same,IC50,MCF7 [2]; read-out: pIC50 (converted),45 nM
same,IC50,[3]; read-out: pIC50 (converted),83.9 nM
C/C(=N\NC(=S)Nc1ccccc1F)c1ccccn1,IC50,T98G [1]; read-out: pIC50 (converted),3.1 nM
same,IC50,MCF7 [2]; read-out: pIC50 (converted),0.39 nM
same,IC50,[3]; read-out: pIC50 (converted),5 nM
C/C(=N/NC(=S)Nc1ccccc1Cl)c1ccccn1,IC50,T98G [1]; read-out: pIC50 (converted),1.1 nM
same,IC50,MCF7 [2]; read-out: pIC50 (converted),0.16 nM
same,IC50,[3]; read-out: pIC50 (converted),2.6 nM
CC(=NNC(=S)Nc1cccc([N+](=O)[O-])c1)c1ccccn1 (mixture of isomers),Activity,T98G [4],Active
same,Activity,T98G [5],Active
same,Activity,MCF7 [6],Active
same,Activity,T98G [1],Dose-dependent effect
same,IC50,T98G [1]; read-out: IC50,140 nM
same,Activity,MCF7 [7],Active
same,Activity,T98G [8],Active
same,Activity,U-87MG ATCC [9],Active
same,Activity,MCF7 [2],Dose-dependent effect
same,IC50,MCF7 [2]; read-out: IC50,38 nM
same,Activity,T98G [10],Active
same,IC50,[11],> 10 µM
same,Activity,T98G [12],Active
same,Activity,U-87MG ATCC [13],Dose-dependent effect
same,IC50,[3]; read-out: IC50,69 nM
same,Activity,U-87MG ATCC [14],Active
same,Activity,U-87MG ATCC [15],Active
same,Activity,MCF7 [16],Active
same,Activity,T98G [17],Active
same,Activity,U-87MG ATCC [18],Active
same,Activity,U-87MG ATCC [19],Active
same,Activity,MCF7 [20],Active
same,Activity,MCF7 [21],Active
same,Activity,T98G [22],Active
same,Activity,U-87MG ATCC [23],Active
same,Activity,MCF7 [24],Active
same,Activity,MCF7 [25],Active
same,Activity,U-87MG ATCC [26],Active
CC(=NNC(=S)Nc1cccc(F)c1)c1ccccn1 (mixture of isomers),Activity,T98G [4],Active
same,Activity,T98G [5],Active
same,Activity,MCF7 [6],Active
same,Activity,T98G [1],Dose-dependent effect
same,IC50,T98G [1]; read-out: IC50,12 nM
same,Activity,MCF7 [7],Active
same,Activity,T98G [8],Active
same,Activity,U-87MG ATCC [9],Active
same,Activity,MCF7 [2],Dose-dependent effect
same,IC50,MCF7 [2]; read-out: IC50,9 nM
same,Activity,T98G [10],Active
same,IC50,[11],> 10 µM
same,Activity,T98G [12],Active
same,Activity,U-87MG ATCC [13],Dose-dependent effect
same,IC50,[3]; read-out: IC50,18 nM
same,Activity,U-87MG ATCC [14],Active
same,Activity,U-87MG ATCC [15],Active
same,Activity,MCF7 [16],Active
same,Activity,T98G [17],Active
same,Activity,U-87MG ATCC [18],Active
same,Activity,U-87MG ATCC [19],Active
same,Activity,MCF7 [20],Active
same,Activity,MCF7 [21],Active
same,Activity,T98G [22],Active
same,Activity,U-87MG ATCC [23],Active
same,Activity,MCF7 [24],Active
same,Activity,MCF7 [25],Active
same,Activity,U-87MG ATCC [26],Active
C/C(=N\NC(=S)Nc1ccccc1Cl)c1ccccn1,IC50,T98G [1]; read-out: pIC50 (converted),1.1 nM
same,IC50,MCF7 [2]; read-out: pIC50 (converted),0.16 nM
same,IC50,[3]; read-out: pIC50 (converted),2.6 nM
CC(=NNC(=S)Nc1cccc(I)c1)c1ccccn1 (mixture of isomers),Activity,T98G [4],Active
same,Activity,T98G [5],Active
same,Activity,MCF7 [6],Active
same,Activity,T98G [1],Dose-dependent effect
same,IC50,T98G [1]; read-out: IC50,61 nM
same,Activity,MCF7 [7],Active
same,Activity,T98G [8],Active
same,Activity,U-87MG ATCC [9],Active
same,Activity,MCF7 [2],Dose-dependent effect
same,IC50,MCF7 [2]; read-out: IC50,45 nM
same,Activity,T98G [10],Active
same,IC50,[11],> 10 µM
same,Activity,T98G [12],Active
same,Activity,U-87MG ATCC [13],Dose-dependent effect
same,IC50,[3]; read-out: IC50,84 nM
same,Activity,U-87MG ATCC [14],Active
same,Activity,U-87MG ATCC [15],Active
same,Activity,MCF7 [16],Active
same,Activity,T98G [17],Active
same,Activity,U-87MG ATCC [18],Active
same,Activity,U-87MG ATCC [19],Active
same,Activity,MCF7 [20],Active
same,Activity,MCF7 [21],Active
same,Activity,T98G [22],Active
same,Activity,U-87MG ATCC [23],Active
same,Activity,MCF7 [24],Active
same,Activity,MCF7 [25],Active
same,Activity,U-87MG ATCC [26],Active
C/C(=N/NC(=S)Nc1ccc(F)cc1)c1ccccn1,IC50,T98G [1]; read-out: pIC50 (converted),17 nM
same,IC50,MCF7 [2]; read-out: pIC50 (converted),1.2 nM
same,IC50,[3]; read-out: pIC50 (converted),10 nM
COc1cc([C@@H]2c3cc4c(cc3[C@@H](O[C@@H]3O[C@@H]5CO[C@@H](C)O[C@H]5[C@H](O)[C@H]3O)[C@H]3COC(=O)[C@H]23)OCO4)cc(OC)c1O [ETOPOSIDE],IC50,T98G [1]; read-out: IC50,460 nM
same,IC50,MCF7 [2]; read-out: IC50,480 nM
same,IC50,[3]; read-out: IC50,620 nM
C/C(=N/NC(=S)Nc1cccc(Cl)c1)c1ccccn1,IC50,T98G [1]; read-out: pIC50 (converted),1 nM
same,IC50,MCF7 [2]; read-out: pIC50 (converted),24 nM
same,IC50,[3]; read-out: pIC50 (converted),31 nM
C/C(=N/NC(=S)Nc1ccc(I)cc1)c1ccccn1,IC50,T98G [1]; read-out: pIC50 (converted),64 nM
same,IC50,MCF7 [2]; read-out: pIC50 (converted),6.61 nM
same,IC50,[3]; read-out: pIC50 (converted),59 nM
C/C(=N\NC(=S)Nc1ccccc1I)c1ccccn1,IC50,T98G [1]; read-out: pIC50 (converted),8.09 nM
same,IC50,MCF7 [2]; read-out: pIC50 (converted),4.1 nM
same,IC50,[3]; read-out: pIC50 (converted),6.1 nM
C/C(=N\NC(=S)Nc1cccc(I)c1)c1ccccn1,IC50,T98G [1]; read-out: pIC50 (converted),61 nM
same,IC50,MCF7 [2]; read-out: pIC50 (converted),45 nM
same,IC50,[3]; read-out: pIC50 (converted),83.9 nM
C/C(=N/NC(=S)Nc1ccccc1F)c1ccccn1,IC50,T98G [1]; read-out: pIC50 (converted),3.1 nM
same,IC50,MCF7 [2]; read-out: pIC50 (converted),0.39 nM
same,IC50,[3]; read-out: pIC50 (converted),5 nM
